Source: PubChem BioAssay (several laboratories)
In the library only some 1.2% were active in any assay of this set; here they are far more common.
Diaphorase inh: diaphorase inhibition or chemical oxidation counter-screen; diaphorase resazurin-to-resorufin fluorescence, NADH, 16 min; bacterial (C. kluyveri) enzyme, not human; inhibition, % at 20 µM; 190,000 tested, 0.69% active;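 active means primary screen inhibition at 20 µM above a set limit, cut at about 50% in these data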;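 further: plate controls were DMSO with full reaction for no effect and wells lacking NADH for full effect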
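Test system: bacterial diaphorase enzyme (C. kluyveri); Quantity: 0.14 U/mL diaphorase, enzyme working solution; Times: reaction incubation of 16 min at room temperature; Measured by: fluorescence of resorufin formed from resazurin, Ex 544/Em 590 nm; Benchmarks: positive control minus NADH, DMSO neutral control.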
PfG6PD inh: PfG6PD (Plasmodium falciparum) enzyme inhibition; PfGluPho enzyme, NADPH resazurin-diaphorase fluorescence; inhibition, % at 20 µM; 350,000 tested, 0.78% active; AID 504690;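 active means inhibition reaching at least a set limit at 20 µM in the primary screen, cut at about 59% in these data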;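 further: 0% = DMSO wells with substrate and 100% = DMSO wells lacking glucose-6-phosphate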
Tb hexokinase: T. brucei hexokinase 1 inhibition. inhibition, % at 10 µM. recombinant TbHK1, G6PDH-coupled NADH A340. 220,000 tested, 0.11% active;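 active means inhibition of 50% or more in the single-dose primary screen; inactive means inhibition below 50%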
G6PDH counter: inhibits Leuconostoc G6PDH, flagging false hits in G6PDH-based assays; Purified L. mesenteroides G6PDH, diaphorase/resazurin coupled fluorescence, 45 min; inhibition, % at 5 µM; AID 1020; 200,000 tested, 0.12% active; in the data active means inhibition above about 50%
HKDC1 inh: blocks human hexokinase HKDC1 activity | Q2TB90 | recombinant HKDC1, G6PDH/diaphorase resazurin coupled fluorescence | inhibition, % at 20 µM | 340,000 tested, 0.16% active | AID 493160;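 active means inhibition above about 35% when tested at 20 µM, limit read from the data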;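 further: plate controls were DMSO wells with enzyme for no effect and DMSO wells lacking enzyme for full effect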
Target sequence (Q2TB90 whole entry, looked up): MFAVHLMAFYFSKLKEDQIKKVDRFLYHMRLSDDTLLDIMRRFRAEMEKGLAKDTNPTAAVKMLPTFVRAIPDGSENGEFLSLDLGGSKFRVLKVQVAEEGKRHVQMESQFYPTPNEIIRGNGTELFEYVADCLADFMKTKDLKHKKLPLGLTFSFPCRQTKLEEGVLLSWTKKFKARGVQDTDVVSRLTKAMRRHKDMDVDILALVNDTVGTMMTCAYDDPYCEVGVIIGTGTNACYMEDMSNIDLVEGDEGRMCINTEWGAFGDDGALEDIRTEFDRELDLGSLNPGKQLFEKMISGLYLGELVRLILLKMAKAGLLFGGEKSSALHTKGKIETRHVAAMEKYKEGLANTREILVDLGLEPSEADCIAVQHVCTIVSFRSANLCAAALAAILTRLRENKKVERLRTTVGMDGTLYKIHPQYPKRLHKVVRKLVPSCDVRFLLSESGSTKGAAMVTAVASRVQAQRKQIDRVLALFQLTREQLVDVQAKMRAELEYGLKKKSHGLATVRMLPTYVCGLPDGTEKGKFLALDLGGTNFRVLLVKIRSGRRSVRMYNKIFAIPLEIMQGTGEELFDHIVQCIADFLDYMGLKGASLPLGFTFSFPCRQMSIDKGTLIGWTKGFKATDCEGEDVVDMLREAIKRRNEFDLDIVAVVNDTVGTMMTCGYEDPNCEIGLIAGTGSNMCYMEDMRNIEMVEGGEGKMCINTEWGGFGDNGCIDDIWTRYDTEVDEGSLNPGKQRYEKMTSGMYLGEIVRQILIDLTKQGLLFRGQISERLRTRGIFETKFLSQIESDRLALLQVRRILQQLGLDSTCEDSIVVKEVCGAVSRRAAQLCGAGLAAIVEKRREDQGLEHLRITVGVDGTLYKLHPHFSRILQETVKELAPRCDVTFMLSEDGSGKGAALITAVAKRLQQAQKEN
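Test system: recombinant HKDC1 (HK5) hexokinase enzyme, produced in-house / Doses: 20 µM test compound, 1% DMSO / Timing: 90 min, room temperature / Detection: G6PDH/diaphorase-coupled fluorescence, 1 mM NADP, 100 µM resazurin, 525/613 nm / Control set: DMSO wells with and without enzyme mix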
PfGluPho conf: confirmation of Plasmodium falciparum G6PD inhibitors | shares compounds with PfG6PD inh | recombinant PfGluPho, NADPH-diaphorase-resazurin fluorescence | inhibition, % at 20 µM | 2,400 tested, 34% active | AID 504753;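 active means inhibition of at least 50% at 20 µM in any single replicate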;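 further: 0% = DMSO with substrate and 100% = DMSO lacking glucose-6-phosphate substrate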
Diaphorase 10uM: counter-screen for P. falciparum G6PD inhibitors: diaphorase inhibitors, oxidizers | shares compounds with PfG6PD inh | inhibition, % at 20 µM | diaphorase-coupled resazurin reduction, fluorescence, NADPH 10 uM | AID 504862 | 820 tested, 39% active;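 active means average inhibition reaching 50% or more with the compound at 20 µM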;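 further: resorufin red fluorescence formed as diaphorase reduces resazurin using NADPH; 0% = DMSO with enzyme and 100% = DMSO without enzyme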
Diaph ctr 30uM: counter-screen for P. falciparum G6PD inhibitors: diaphorase inhibitors, oxidizers | shares compounds with PfG6PD inh | Diaphorase/resazurin coupled assay, resorufin fluorescence, 30 uM NADPH | inhibition, % at 20 µM | 820 tested, 29% active;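 active means inhibition averaging 50% or more, tested at 20 µM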;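 further: 0% = DMSO with enzyme and 100% = DMSO wells lacking diaphorase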
* marks the source's active call; other numbers are inactive results; . = no result given.

SMILES | Diaphorase inh | PfG6PD inh | Tb hexokinase | G6PDH counter | HKDC1 inh | PfGluPho conf | others
Cc1cc(OCC(=O)OCC(=O)N(Cc2ccccc2)C(C)(C)C)ccc1Cl | . | 19 | . | . | . | .
Cc1[nH][nH]c(=O)c1C(c1ccc(-c2cccc(C(=O)O)c2)o1)c1c(C)[nH][nH]c1=O | 26 | 19 | -4 | 24 | -2 | .
Cc1cc(O)c(C(C)C)cc1N=Cc1ccccc1O | . | 103* | -7 | . | 21 | 46
Cc1cc(C)c(C#N)c(Cl)n1 | 11 | 4 | 1 | 11 | 14 | .
Cc1ccc(S(=O)(=O)Nc2ccccc2N2CCOCC2)cc1 | . | 62* | . | . | -7 | 39
COc1ccc(C(=O)N/C(=C/c2cccnc2)C(=O)Nc2cccc(C(C)=O)c2)cc1OC | . | 3 | . | . | -4 | .
Cc1ccc(Cl)cc1NS(=O)(=O)c1ccccc1 | . | 27 | . | . | 2 | .
Cc1ccc(-n2cnc(N)c2C(=O)c2cccc([N+](=O)[O-])c2)cc1 | . | 3 | -26 | . | 9 | .
CCOc1ccccc1C=NNC(=O)CCCCC(=O)NN=Cc1ccccc1OCC | . | 125* | . | . | -3 | 78* | Diaphorase 10uM=41;Diaph ctr 30uM=54*
CN1c2ccccc2N(C)C1(C)c1ccccc1 | 22 | 64* | -3 | 10 | 22 | 10
COc1ccc(C(C(=O)NC(C)(C)C)N(C(=O)CCC(=O)Nc2cc(C)on2)c2ccccc2F)cc1 (stereo not drawn) | . | 0 | . | . | -4 | .
CC1CCc2[nH]c3ccc(C(=O)N(C)CC(=O)Nc4ccccc4Cl)cc3c2C1 (stereo not drawn) | . | 60* | . | . | -3 | 24
Oc1ccc(N2CCN(c3ncnc4sc(-c5ccccc5)cc34)CC2)cc1 | 33 | 72* | -14 | -4 | 4 | 23
CCCOc1ccc2oc(=O)c3c(c2c1)CCCN3C(=O)CN1CCc2ccccc2C1 | 27 | 60* | -16 | 14 | 3 | 27
Cc1ccc(S(=O)(=O)N(C)C)cc1NC(=O)CSc1nc2ncc(Cl)cc2[nH]1 | . | 66* | . | . | 1 | 52* | Diaphorase 10uM=15;Diaph ctr 30uM=39
COC(=O)/C(=N/Nc1ccccc1)N1CCCc2ccccc21 | 13 | 48 | -25 | -11 | -4 | 11
CCCCNC(=O)CCCCC(=O)N/N=C/c1cccc(Cl)c1 | -4 | 65* | -1 | 5 | -8 | 11
CC(N=Cc1ccccc1O)c1ccccc1 (stereo not drawn) | 17 | -13 | -2 | 15 | -2 | .
CC(C)(C)NC(=O)c1cc(C(C)(C)C)c(O)c(C(C)(C)C)c1 | 4 | 8 | 35 | 4 | 1 | .
C[C@@H]1CN([C@@H](C)CO)C(=O)CCCn2nncc2CO[C@@H]1CN(C)S(=O)(=O)c1cccc(F)c1 | . | -11 | . | . | . | .
COc1ccc(Cl)cc1NC(=O)c1cccc(S(=O)(=O)Nc2c(C)n(C)n(-c3ccccc3)c2=O)c1 | . | -22 | . | . | -4 | .
C/C(Cn1nnc([N+](=O)[O-])n1)=N\NC(=O)c1cccc(Cl)c1 | 12 | 68* | 3 | 18 | 8 | 59* | Diaphorase 10uM=27;Diaph ctr 30uM=26
O=C(O)c1cc(-c2ccc(-c3ccc(F)cc3)o2)nc2ccccc12 | . | 93* | . | . | 4 | 35
Cc1ccc(S(=O)(=O)N(CCC(=O)N2CCOCC2)c2ccccc2)cc1 | . | -3 | . | . | -4 | .
CN(C)c1cccc2c1c(NC(=O)c1ccc(F)cc1)nn2C | . | 74* | -12 | . | 11 | 57* | Diaphorase 10uM=24;Diaph ctr 30uM=26
SMILES | Diaphorase inh | PfG6PD inh | Tb hexokinase | G6PDH counter | HKDC1 inh | PfGluPho conf | others
Oc1cc(-n2cccn2)c(O)cc1-n1cccn1 | . | 102* | 16 | . | 2 | 86* | Diaphorase 10uM=36;Diaph ctr 30uM=0
COc1ccc(Br)cc1CNc1ccc2[nH]c(=O)[nH]c2c1 | 44 | 37 | 8 | -3 | -11 | .
CC1=C(n2nnc([N+](=O)[O-])n2)C(c2cccnc2)C(C#N)=C(N)O1 (stereo not drawn) | 21 | 84* | -7 | 8 | 21 | 79* | Diaphorase 10uM=48;Diaph ctr 30uM=49
COc1ccccc1/C=N/NC(=O)CSc1ccc2ccccc2n1 | . | 119* | . | . | 3 | 85* | Diaphorase 10uM=97*;Diaph ctr 30uM=86*
Cc1cccc(N(C)S(=O)(=O)c2c(C)[nH]c(C)c2C(=O)N2CCCC2)c1 | . | -9 | . | . | -4 | .
N#C/C(=C/c1ccc(N2CCCCCC2)o1)c1cccc(F)c1 | 29 | 65* | 0 | 18 | 4 | -4
O=C1NC(Cc2ccccc2)c2nc3cc(Cl)ccc3c(=O)n2-c2ncccc21 (stereo not drawn) | . | -26 | . | . | . | .
Cc1ccc2c(c1)N(C(=O)CCC(=O)NCCN1CCOCC1)CC(C)O2 (stereo not drawn) | . | -11 | . | . | -1 | .
Cc1cc(C)n(-c2nc3c(c(=O)[nH]c(=O)n3C)n2Cc2cccc(Br)c2)n1 | 8 | 3 | 24 | 7 | -4 | .
C=CCOc1c(Cl)cc(CNc2ccc(N(C)C)cc2)cc1OC | 24 | 79* | -4 | 7 | 5 | 51* | Diaphorase 10uM=0;Diaph ctr 30uM=-3
COC(=O)c1cc(S(=O)(=O)N2CCOCC2)c(Cl)cc1N1CCOCC1 | 3 | -9 | -14 | -2 | -6 | .
O=C(O)/C=C/C(=O)Nc1ccc(Oc2ccccc2)cc1 | . | -4 | -11 | . | -1 | .
O=[N+]([O-])c1ccc(O)c2ncccc12 | 30 | 63* | 11 | 66* | 15 | 44
COc1cc(/C=C/C(=O)c2ccc([N+](=O)[O-])o2)ccc1O | . | 77* | . | . | 34 | 60* | Diaphorase 10uM=40;Diaph ctr 30uM=35
FC(F)(F)c1cc(CO[C@@H]2CCCN[C@@H]2c2ccccc2)cc(C(F)(F)F)c1 | . | 67* | . | . | -1 | 22
Cc1ccccc1/C=N/N1C(=O)CSC1=S | . | -6 | . | . | 0 | .
